Test results reported in ChEMBL document CHEMBL4396973, “Design and development of a series of borocycles as selective, covalent kallikrein 5 inhibitors” (Bioorg Med Chem Lett, 2019).
Active and inactive are the calls of the source. No cut-off for these calls is given here.

How the values were obtained:
[1] = Genotoxicity in Salmonella typhimurium TA1535 in absence of rat S9 fraction by mini-Ames test; assay type: toxicity; details: salmonella enterica subsp. enterica serovar typhimurium
[2] = Genotoxicity in Salmonella typhimurium TA100 in presence of rat S9 fraction by mini-Ames test; assay type: toxicity, subcellular; details: salmonella enterica subsp. enterica serovar typhimurium
Kallikrein-8 = biological target: T1, Kallikrein-8 (Homo sapiens, UniProt O60259); assay: Inhibition of recombinant human C-terminal 10-His-tagged KLK8 (Gln29 to Gly260 residues) expressed in mouse NS0 cells using BOC-VPR-AMC as substrate incubated for 40 mins by FLINT assay
T1 sequence (O60259 whole entry): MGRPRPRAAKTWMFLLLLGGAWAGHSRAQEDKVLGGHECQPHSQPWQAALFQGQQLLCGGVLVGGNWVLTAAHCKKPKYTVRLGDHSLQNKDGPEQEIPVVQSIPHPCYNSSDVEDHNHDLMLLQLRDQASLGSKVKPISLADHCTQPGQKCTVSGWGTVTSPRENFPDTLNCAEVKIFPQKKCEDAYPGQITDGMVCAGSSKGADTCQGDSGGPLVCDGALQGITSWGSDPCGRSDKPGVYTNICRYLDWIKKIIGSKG

[3] = Genotoxicity in Salmonella typhimurium TA1537 in absence of rat S9 fraction by mini-Ames test; assay type: toxicity; details: salmonella enterica subsp. enterica serovar typhimurium
Kallikrein-5 [4] = biological target: T2, Kallikrein-5 (Homo sapiens, UniProt Q9Y337); assay: Inhibition of human recombinant 6His-Q-FLAG-tagged KLK5 expressed in baculovirus infected Sf9 insect cells using (Tos-Gly-Pro-Arg)2[R110].2TFA as substrate measured at 30 secs interval for 5 mins by FLINT assay
T2 sequence (Q9Y337 whole entry): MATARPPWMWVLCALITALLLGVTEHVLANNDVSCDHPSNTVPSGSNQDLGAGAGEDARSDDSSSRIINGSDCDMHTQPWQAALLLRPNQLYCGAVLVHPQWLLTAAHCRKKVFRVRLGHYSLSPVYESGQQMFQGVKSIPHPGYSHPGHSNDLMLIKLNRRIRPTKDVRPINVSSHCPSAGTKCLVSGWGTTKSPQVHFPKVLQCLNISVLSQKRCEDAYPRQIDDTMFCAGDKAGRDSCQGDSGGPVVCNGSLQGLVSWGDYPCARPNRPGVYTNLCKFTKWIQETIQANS
Outline: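 Standard KLK5 assay format. Its theoretical tight-binding limit corresponds to pIC50 8.4.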

[5] = biological target: T3, Suppressor of tumorigenicity 14 protein (Homo sapiens, UniProt Q9Y5Y6); assay: Inhibition of recombinant human N-terminal Met and 6-His-tagged matriptase (G596 to V855 residues) expressed in Escherichia coli using Boc-QAR-AMC as substrate incubated for 40 mins by FLINT assay
T3 sequence (Q9Y5Y6 whole entry): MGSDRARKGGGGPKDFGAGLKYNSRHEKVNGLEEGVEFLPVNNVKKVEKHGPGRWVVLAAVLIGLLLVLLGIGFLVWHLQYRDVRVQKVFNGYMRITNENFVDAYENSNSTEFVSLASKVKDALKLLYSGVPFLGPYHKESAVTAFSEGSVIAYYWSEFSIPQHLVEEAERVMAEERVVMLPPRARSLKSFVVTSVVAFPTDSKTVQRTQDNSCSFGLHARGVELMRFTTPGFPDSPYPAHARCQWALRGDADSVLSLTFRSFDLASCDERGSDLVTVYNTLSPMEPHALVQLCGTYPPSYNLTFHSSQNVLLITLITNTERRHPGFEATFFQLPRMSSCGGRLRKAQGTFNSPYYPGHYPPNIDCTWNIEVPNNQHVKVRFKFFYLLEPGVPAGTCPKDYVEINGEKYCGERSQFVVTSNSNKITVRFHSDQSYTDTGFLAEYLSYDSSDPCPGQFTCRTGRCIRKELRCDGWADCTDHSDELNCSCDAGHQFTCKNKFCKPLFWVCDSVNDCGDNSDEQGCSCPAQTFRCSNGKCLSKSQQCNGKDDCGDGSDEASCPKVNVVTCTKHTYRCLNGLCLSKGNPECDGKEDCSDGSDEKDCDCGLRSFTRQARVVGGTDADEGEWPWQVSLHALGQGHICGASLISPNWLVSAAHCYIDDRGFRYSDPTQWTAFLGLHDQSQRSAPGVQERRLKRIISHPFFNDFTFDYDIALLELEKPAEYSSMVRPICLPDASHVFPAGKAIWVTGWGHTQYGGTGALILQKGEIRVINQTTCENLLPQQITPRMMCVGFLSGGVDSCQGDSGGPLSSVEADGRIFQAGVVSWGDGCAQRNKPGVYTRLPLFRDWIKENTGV

[6] = biological target: Urokinase-type plasminogen activator (Homo sapiens, UniProt P00749); assay: Inhibition of recombinant human C-terminal 10-His-tagged urokinase (M1 to L431 residues) expressed in mouse NS0 cells using Z-GGR-AMC as substrate incubated for 40 mins by FLINT assay
[7] = biological target: Kallikrein-5 (Homo sapiens) (UniProt Q9Y337); assay: Covalent reversible inhibition of human recombinant 6His-Q-FLAG-tagged KLK5 expressed in baculovirus infected Sf9 insect cells assessed as dissociation half life
Outline: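 Jump-dilution experiment used to follow dissociation from KLK5. The apparent off-rate constant (K-off, per min) and dissociation half-life (T1/2) were derived from it.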

[8] = Genotoxicity in Salmonella typhimurium TA98 in absence of rat S9 fraction by mini-Ames test; assay type: toxicity; details: salmonella enterica subsp. enterica serovar typhimurium
[9] = Genotoxicity in Salmonella typhimurium TA1537 in presence of rat S9 fraction by mini-Ames test; assay type: toxicity, subcellular; details: salmonella enterica subsp. enterica serovar typhimurium
Kallikrein-5 [10] = biological target: T2, Kallikrein-5; assay: Inhibition of human recombinant 6His-Q-FLAG-tagged KLK5 expressed in baculovirus infected Sf9 insect cells using (Tos-Gly-Pro-Arg)2[R110].2TFA as substrate measured at 30 secs interval for 5 mins using 1 x 10'10M enzyme by FLINT assay
[11] = Solubility of the compound in Britton-Robinson buffer at pH 6 measured after 12 hrs; assay type: physicochemical
Outline: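 Solubility was measured in Britton-Robinson buffers spanning pH 2 to pH 8. Readings were taken after 12 h and 24 h and reported in mg/mL.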

[12] = Light absorbance of the compound in methanol under UV light irradiation at 290 nm
Outline: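 Compound dissolved in methanol. UV absorbance was examined across the range above 290 nm as a screen for light-mediated skin toxicity risk.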

Plasma kallikrein = Plasma kallikrein (Homo sapiens, UniProt P03952); assay: Inhibition of human C-terminal 6-His-tagged KLKB1 (G20-A638 residues) expressed in mouse NS0 cells using PFR-AMC as substrate incubated for 40 mins by FLINT assay
Sequence of Plasma kallikrein (P03952 20-390 limits assumed): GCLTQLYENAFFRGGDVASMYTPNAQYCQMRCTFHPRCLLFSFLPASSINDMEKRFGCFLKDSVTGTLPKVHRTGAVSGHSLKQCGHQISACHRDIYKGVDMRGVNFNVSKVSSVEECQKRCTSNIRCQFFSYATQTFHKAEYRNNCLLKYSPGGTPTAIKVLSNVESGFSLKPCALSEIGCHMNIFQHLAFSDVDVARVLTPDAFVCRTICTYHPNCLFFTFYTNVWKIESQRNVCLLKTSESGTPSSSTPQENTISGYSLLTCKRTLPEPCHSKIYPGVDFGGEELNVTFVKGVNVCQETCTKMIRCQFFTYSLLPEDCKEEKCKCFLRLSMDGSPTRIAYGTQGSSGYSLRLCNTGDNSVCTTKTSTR
Sequence of Plasma kallikrein (P03952 391-638 limits assumed): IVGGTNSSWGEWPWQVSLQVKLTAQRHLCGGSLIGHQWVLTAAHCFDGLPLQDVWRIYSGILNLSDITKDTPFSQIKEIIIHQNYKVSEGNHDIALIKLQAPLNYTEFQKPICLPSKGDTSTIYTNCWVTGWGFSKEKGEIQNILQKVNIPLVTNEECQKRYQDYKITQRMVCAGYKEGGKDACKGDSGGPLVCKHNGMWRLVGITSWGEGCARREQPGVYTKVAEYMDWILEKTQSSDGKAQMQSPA

[13] = Genotoxicity in Salmonella typhimurium TA1535 in presence of rat S9 fraction by mini-Ames test; assay type: toxicity, subcellular; details: salmonella enterica subsp. enterica serovar typhimurium
Kallikrein-7 = Kallikrein-7 (Homo sapiens, UniProt P49862); assay: Inhibition of recombinant human C-terminal 10-His-tagged KLK7 (Glu23 to His252 residues) expressed in mouse NS0 cells using 5-FAM-E-A-L-Y-L-V-S-G-C(5-TAMRA) as substrate incubated for 40 mins by FLINT assay
Sequence of Kallikrein-7 (P49862 whole entry): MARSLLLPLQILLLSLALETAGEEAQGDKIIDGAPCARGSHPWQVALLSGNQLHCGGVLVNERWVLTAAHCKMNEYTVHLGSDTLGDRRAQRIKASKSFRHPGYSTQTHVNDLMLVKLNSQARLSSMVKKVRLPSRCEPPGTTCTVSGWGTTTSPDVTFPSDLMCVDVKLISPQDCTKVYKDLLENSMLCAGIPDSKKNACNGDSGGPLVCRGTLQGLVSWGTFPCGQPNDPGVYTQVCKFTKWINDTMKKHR

IC50 (Kallikrein-8): 6.31 nM | IC50 (Kallikrein-5 [4]): 5.01 nM | IC50 [5]: 1260 nM | IC50 [6]: 7940 nM | T1/2 [7]: 1.17 h | IC50 (Kallikrein-5 [10]): < 0.316 nM | solubility at 12 h [11]: 3200 µg/mL | IC50 (Plasma kallikrein): 20 nM | IC50 (Kallikrein-7): 79400 nM
SMILES: Cl.N=C(N)c1ccc([C@H]2Cc3ccc(C(F)(F)F)cc3B(O)O2)cc1OCc1cccnc1
Activity [1]: Non-Toxic | Activity [2]: Non-Toxic | Activity [3]: Non-Toxic | Activity [8]: Non-Toxic | Activity [9]: Non-Toxic | Activity [12]: inactive | Activity [13]: Non-Toxic
